Test results as given in publication PMC7578760 (iScience, 2020).

System: CIC
Test: Nuclear/cytoplasmic distribution of CIC
Type: cell-based, human
Settings: 293T and MCF7; FGF 10 ng/mL or EGF 75 ng/mL, time course
Method in brief: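 293T and MCF7 cells grown in high-glucose DMEM with 10% FBS and penicillin-streptomycin. Endogenous CIC: cells exposed to 10 ng/mL FGF or 75 ng/mL EGF for indicated times. Exogenous CIC: cells transfected with HA-CIC plasmid for 48 h, then FGF 10 ng/mL for 0, 1, 2 h. Cells separated into nuclear and cytoplasmic fractions; CIC in each fraction detected by western blot.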

B1: EGF: mitogen, 75 ng/mL (protein, UniProt P01133 23-1207, looked up)
Pro-epidermal growth factor: PQHWSCPEGTLAGNGNSTCVGPAPFLIFSHGNSIFRIDTEGTNYEQLVVDAGVSVIMDFHYNEKRIYWVDLERQLLQRVFLNGSRQERVCNIEKNVSGMAINWINEEVIWSNQQEGIITVTDMKGNNSHILLSALKYPANVAVDPVERFIFWSSEVAGSLYRADLDGVGVKALLETSEKITAVSLDVLDKRLFWIQYNREGSNSLICSCDYDGGSVHISKHPTQHNLFAMSLFGDRIFYSTWKMKTIWIANKHTGKDMVRINLHSSFVPLGELKVVHPLAQPKAEDDTWEPEQKLCKLRKGNCSSTVCGQDLQSHLCMCAEGYALSRDRKYCEDVNECAFWNHGCTLGCKNTPGSYYCTCPVGFVLLPDGKRCHQLVSCPRNVSECSHDCVLTSEGPLCFCPEGSVLERDGKTCSGCSSPDNGGCSQLCVPLSPVSWECDCFPGYDLQLDEKSCAASGPQPFLLFANSQDIRHMHFDGTDYGTLLSQQMGMVYALDHDPVENKIYFAHTALKWIERANMDGSQRERLIEEGVDVPEGLAVDWIGRRFYWTDRGKSLIGRSDLNGKRSKIITKENISQPRGIAVHPMAKRLFWTDTGINPRIESSSLQGLGRLVIASSDLIWPSGITIDFLTDKLYWCDAKQSVIEMANLDGSKRRRLTQNDVGHPFAVAVFEDYVWFSDWAMPSVMRVNKRTGKDRVRLQGSMLKPSSLVVVHPLAKPGADPCLYQNGGCEHICKKRLGTAWCSCREGFMKASDGKTCLALDGHQLLAGGEVDLKNQVTPLDILSKTRVSEDNITESQHMLVAEIMVSDQDDCAPVGCSMYARCISEGEDATCQCLKGFAGDGKLCSDIDECEMGVPVCPPASSKCINTEGGYVCRCSEGYQGDGIHCLDIDECQLGEHSCGENASCTNTEGGYTCMCAGRLSEPGLICPDSTPPPHLREDDHHYSVRNSDSECPLSHDGYCLHDGVCMYIEALDKYACNCVVGYIGERCQYRDLKWWELRHAGHGQQQKVIVVAVCVVVLVMLLLLSLWGAHYYRTQKLLSKNPKNPYEESSRDVRSRRPADTEDGMSSCPQPWFVVIKEHQDLKNGGQPVAGEDGQAADGSMQPTSWRQEPQLCGMGTEQGCWIPVSSDKGSCPQVMERSFHMPSYGTQTLEGGVEKPHSLLSANPLWQQRALDPPHQMELTQ
modifications: Pro-epidermal growth factor
cytosolic fraction of CIC: time-dependent increase in the cytosolic fraction of CIC
nuclear fraction of CIC: concomitant drop of the nuclear fraction
